Test results as given in ChEMBL document CHEMBL1914330 (Eur J Med Chem, 2011).
The source made the active and inactive calls. The rule behind the calls is not given here.

Legend:
CCRF-CEM [1] = assay: Antiproliferative activity against human CEM cells after 2 days by coulter counter analysis; type: functional, cell-based; conditions: 48 h
Procedure, shortened: (§1)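 Cells suspended at 300,000–500,000 cells/mL and mixed 1:1 with diluted compound. Incubated at 37 °C for two days, then counted with a Coulter counter. IC50 is the concentration inhibiting proliferation by 50%, as mean ± SE from dose-response curves of at least three independent experiments.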

HeLa = assay: Antiproliferative activity against human HeLa cells after 2 days by coulter counter analysis; type: functional, cell-based; conditions: 48 h; procedure, shortened: as §1
L1210 = assay: Antiproliferative activity against mouse L1210 cells after 2 days by coulter counter analysis; type: functional, cell-based; conditions: L1210, 48 h; procedure, shortened: as §1
MOLT-4 = assay: Antiproliferative activity against human MOLT4 cells after 2 days by coulter counter analysis; type: functional, cell-based; conditions: MOLT-4, 48 h
FM3A = assay: Antiproliferative activity against mouse FM3A cells after 2 days by coulter counter analysis; type: functional, cell-based; conditions: 48 h
Bos taurus = organism: Bos taurus; assay: Inhibition of bovine brain tubulin polymerization at 20 uM after 20 mins by turbidimetry
Procedure, shortened: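 Purified bovine brain tubulin at 10 µM was preincubated with compound in glutamate buffer at 30 °C, then cooled to 0 °C and GTP added. Samples were warmed to 30 °C in a recording spectrophotometer and assembly followed by turbidity.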

[2] = Antiproliferative activity against human taxol-resistant A549-T12 cells after 72 hrs by MTT assay; type: functional, cell-based; conditions: A549, 72 h
Procedure, shortened: (§2)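 Cells seeded at 8 × 10³ per well in complete medium and exposed to a range of compound concentrations at 37 °C for 72 h. Viability read by MTT test. IC50 taken as the concentration inhibiting proliferation by 50%.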

[3] = Antiproliferative activity against human vinblastine-resistant CEM/VBL100 cells after 72 hrs by MTT assay; type: functional, cell-based; conditions: CEM/VBL100, 72 h; procedure, shortened: as §2
CCRF-CEM [4] = assay: Antiproliferative activity against human CEM cells after 72 hrs by MTT assay; type: functional, cell-based; procedure, shortened: as §2

Structure (SMILES): COc1cc(C(=O)c2sc(N(C)Cc3ccccc3)nc2N)cc(OC)c1OC
- IC50 (CCRF-CEM [1]): > 200 µM
- IC50 (HeLa): > 200 µM
- IC50 (L1210): > 200 µM
- IC50 (MOLT-4): > 200 µM
- IC50 (FM3A): > 200 µM

Structure (SMILES): COc1ccccc1C(=O)c1sc(N2CCCC2)nc1N
- IC50 (CCRF-CEM [1]): 171 µM
- IC50 (HeLa): 185 µM
- IC50 (L1210): > 200 µM
- IC50 (MOLT-4): > 200 µM
- IC50 (FM3A): > 200 µM

Structure (SMILES): CCN(CC)c1nc(N)c(C(=O)c2cc(OC)c(OC)c(OC)c2)s1
- inhibition (Bos taurus): inactive
- IC50 (CCRF-CEM [1]): 78 µM
- IC50 (HeLa): 38 µM
- IC50 (L1210): 62 µM
- IC50 (FM3A): 115 µM

Structure (SMILES): COc1ccc(C(=O)c2sc(N3CCCC3)nc2N)cc1
- IC50 (CCRF-CEM [1]): > 200 µM
- IC50 (HeLa): > 200 µM
- IC50 (L1210): > 200 µM
- IC50 (MOLT-4): > 200 µM
- IC50 (FM3A): > 200 µM

Structure (SMILES): CCCCN(C)c1nc(N)c(C(=O)c2cc(OC)c(OC)c(OC)c2)s1
- IC50 (CCRF-CEM [1]): 42 µM
- IC50 (HeLa): 31 µM
- IC50 (L1210): 53 µM
- IC50 (MOLT-4): 32 µM
- IC50 (FM3A): 47 µM

Structure (SMILES): COc1cc(C(=O)c2sc(N3CCCCC3)nc2N)cc(OC)c1OC
- inhibition (Bos taurus): inactive
- IC50 (CCRF-CEM [1]): 22 µM
- IC50 (HeLa): 11 µM
- IC50 (L1210): 43 µM
- IC50 (MOLT-4): 16 µM
- IC50 (FM3A): 39 µM

Structure (SMILES): COc1cc(C(=O)c2sc(N(C)C)nc2N)cc(OC)c1OC
- inhibition (Bos taurus): inactive
- IC50 (CCRF-CEM [1]): 11 µM
- IC50 (HeLa): 8.2 µM
- IC50 (L1210): 11 µM
- IC50 (FM3A): 12 µM

Structure (SMILES): Nc1nc(N2CCCC2)sc1C(=O)c1ccc(Cl)cc1
- IC50 (CCRF-CEM [1]): > 200 µM
- IC50 (HeLa): > 200 µM
- IC50 (L1210): > 200 µM
- IC50 (MOLT-4): > 200 µM
- IC50 (FM3A): > 200 µM

Structure (SMILES): CC(=O)O[C@H]1C(=O)[C@@]2(C)[C@H]([C@H](OC(=O)c3ccccc3)[C@]3(O)C[C@H](OC(=O)[C@H](O)[C@@H](NC(=O)c4ccccc4)c4ccccc4)C(C)=C1C3(C)C)[C@]1(OC(C)=O)CO[C@@H]1C[C@@H]2O [PACLITAXEL]
- IC50 [2]: 0.075 µM

Structure (SMILES): CC[C@]1(O)C[C@@H]2CN(CCc3c([nH]c4ccccc34)[C@@](C(=O)OC)(c3cc4c(cc3OC)N(C)[C@H]3[C@@](O)(C(=O)OC)[C@H](OC(C)=O)[C@]5(CC)C=CCN6CC[C@]43[C@@H]65)C2)C1 [VINBLASTINE]
- IC50 [3]: 0.23 µM
- IC50 (CCRF-CEM [4]): 0.004 µM

Structure (SMILES): Nc1nc(N2CCCC2)sc1C(=O)c1ccc(Br)cc1
- IC50 (CCRF-CEM [1]): > 200 µM
- IC50 (HeLa): > 200 µM
- IC50 (L1210): > 200 µM
- IC50 (MOLT-4): > 200 µM
- IC50 (FM3A): > 200 µM

Structure (SMILES): Nc1nc(N2CCCC2)sc1C(=O)c1ccccc1
- IC50 (CCRF-CEM [1]): > 200 µM
- IC50 (HeLa): > 200 µM
- IC50 (L1210): > 200 µM
- IC50 (MOLT-4): > 200 µM
- IC50 (FM3A): > 200 µM

Structure (SMILES): COc1cc(C(=O)c2sc(N)nc2N)cc(OC)c1OC
- inhibition (Bos taurus): inactive
- IC50 (CCRF-CEM [1]): 42 µM
- IC50 (HeLa): 31 µM
- IC50 (L1210): 48 µM
- IC50 (FM3A): 63 µM

Structure (SMILES): COc1cccc(C(=O)c2sc(N3CCCC3)nc2N)c1
- IC50 (CCRF-CEM [1]): > 200 µM
- IC50 (HeLa): > 200 µM
- IC50 (L1210): > 200 µM
- IC50 (MOLT-4): > 200 µM
- IC50 (FM3A): > 200 µM

Structure (SMILES): COc1ccc(C(=O)c2sc(N3CCCC3)nc2N)cc1OC
- IC50 (CCRF-CEM [1]): 19 µM
- IC50 (HeLa): 36 µM
- IC50 (L1210): 60 µM
- IC50 (MOLT-4): 31 µM
- IC50 (FM3A): 112 µM

Structure (SMILES): COc1ccc(/C=C\c2cc(OC)c(OC)c(OC)c2)cc1O [COMBRETASTATIN A4]
- IC50 (CCRF-CEM [1]): 0.002 µM
- IC50 (HeLa): 0.002 µM
- IC50 (L1210): 0.003 µM

Structure (SMILES): COc1cc(C(=O)c2sc(N3CCOCC3)nc2N)cc(OC)c1OC
- inhibition (Bos taurus): inactive
- IC50 (CCRF-CEM [1]): 25 µM
- IC50 (HeLa): 8.8 µM
- IC50 (L1210): 38 µM
- IC50 (MOLT-4): 22 µM
- IC50 (FM3A): 24 µM
